MLL AF4-AF9 inh: inhibitors of human MLL-AF4/AF9 interaction; AlphaScreen, biotin-AF4 peptide binding to FLAG-AF9; 350,000 tested, 0.47% active; inhibition, % at 10 µM;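 active means every replicate reaching a set inhibition limit, whatever the replicate mean, cut at about 25% in these data; inconclusive means mean inhibition reaches that limit but some replicates miss it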;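 further: 0% = plate neutral control median and 100% = total signal loss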
S100A4 inh HTS: blocks human S100A4 binding to myosin IIA peptide. AID 652163. S100A4/TAMRA-MyoIIA peptide fluorescence polarization. 360,000 tested, 0.14% active. inhibition, % at 10.7 µM;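 active means mean inhibition of at least 70% across replicates, with every replicate also reaching that level; inconclusive means mean inhibition reaches 70% but some replicates fall short; inactive means mean inhibition below 70%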
Target sequence (P26447 whole entry, looked up): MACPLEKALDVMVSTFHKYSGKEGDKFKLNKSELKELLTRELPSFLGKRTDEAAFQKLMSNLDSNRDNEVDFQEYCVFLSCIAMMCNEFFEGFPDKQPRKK
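Test system: S100A4 monomer protein. Medium: HEPES buffer with Ca2+, pH 7.2. Reagent: fluorescent myosin IIA peptide, 5 nM. Compound dosing: single-point compound testing. Timing: 5 min between mix addition and reading. Benchmarks: DMSO neutral and TFP positive wells.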
rRNA inh HTS: selective bacterial rRNA inhibition in E. coli | E. coli WT GFP vs humanized-ribosome RFP mutants, fluorescence, 24 h; stronger effect = lower value; DMSO median 0, no signal -100 | GFP signal change (wild-type ribosome), % (test concentration not listed) | 350,000 tested, 1.6% active;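 active means significant combined selectivity score with lowered wild-type GFP, culture density cut under 30%, mutant RFP and density less affected; inactive means any of these conditions unmet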
SIRT5 block: blocks human SIRT5 desuccinylation of peptide; Q9NXA8; AID 652115; inhibition, % at 15 µM; 330,000 tested, 1.1% active; Purified SirT5, succinyl-peptide AMC, trypsin-coupled fluorescence; in the data active means inhibition above about 15%; inconclusive means no clear call, values can overlap the other calls
Target sequence (Q9NXA8 whole entry, looked up): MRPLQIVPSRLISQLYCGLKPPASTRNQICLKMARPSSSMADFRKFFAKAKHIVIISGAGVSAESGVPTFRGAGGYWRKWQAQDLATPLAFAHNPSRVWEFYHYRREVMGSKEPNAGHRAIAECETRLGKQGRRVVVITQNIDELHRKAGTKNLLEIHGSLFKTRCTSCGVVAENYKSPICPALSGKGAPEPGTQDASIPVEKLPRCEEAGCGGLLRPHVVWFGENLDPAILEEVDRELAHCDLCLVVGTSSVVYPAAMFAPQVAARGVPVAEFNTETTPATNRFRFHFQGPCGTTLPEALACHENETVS
ERAP1 inh: inhibitors of human ERAP1 aminopeptidase. Q9NZ08. recombinant ERAP1, Leu-AMC fluorescence, 60 min. inhibition, % at 10.7 µM. 340,000 tested, 0.15% active. AID 652197;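 active means mean replicate inhibition of at least 30%, or all replicates individually reaching that 30% level; inactive means mean below 30% and not every replicate reaching it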;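 further: 0% = neutral control wells and 100% = L-leucinethiol positive control wells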
E-sel inducer: induces E-selectin expression in human endothelial cells. P16581. HUVEC E-selectin immunofluorescence imaging; normalized: neutral wells 0, TNF-alpha wells 100. activation, % at 7.58 µM. 260,000 tested, 0.37% active;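 active means mean E-selectin-positive cell signal at least 10% of the positive control, reached in at least 60% of replicates, without over 20% cell loss; inconclusive means no rule given, readout overlaps actives, possibly toxicity-flagged; inactive means the rest, including those meeting only one limit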
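Material: HUVEC primary endothelial cells; Amount: 3,000 cells per well; Dosing: single concentration; Medium: EGM-2 growth medium on 0.1% gelatin-coated wells; Read-out basis: percent E-selectin-positive cells; Signal: immunofluorescence imaging; Control set: TNF-alpha, DMSO.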
HepG2 cytotox: HepG2 cell cytotoxicity; activity change, negative = cytotoxicity, unspecified at 26 µM; shares compounds with rRNA inh HTS; 30 tested, under 10 active; AID 743480; HepG2 viability, ATP luminescence, 72 h;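 active means compounds whose fitted half-maximal signal-loss concentration is at most twice their highest valid dose; inconclusive means flat curve with 30 to 70% signal loss, or poor fit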
AID977621: wild-type E. coli growth inhibition versus H69 humanized strain – H69 mutant RFP, wild-type GFP, cherry-pick, dose response | shares compounds with rRNA inh HTS | fluorescence, 24 h | activity change, negative = inhibition at 50 µM | 1,900 tested, under 10 active | AID 977621;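 active means Wild-type ribosome reporter drop at least double the humanized mutant ribosome reporter drop, growth loss under a set limit; inconclusive means no clear call, values can overlap the other calls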;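 further: wild-type GFP and H69 mutant RFP strains grown together 50/50 in each well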
AID977628: growth of wild-type and h24-humanized E. coli strains – h24 mutant RFP vs wild-type GFP, cherry-pick, dose response | E. coli WT GFP strain growth, fluorescence, 24 h | 1,900 tested, under 10 active | AID 977628 | shares compounds with rRNA inh HTS | activity change, negative = inhibition at 50 µM;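 active means compound lowering the normal-ribosome reporter at least twice as much as the humanized-ribosome reporter, growth loss under a set limit; inconclusive means no clear call, values can overlap the other calls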;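 further: wild-type GFP and h24 humanized RFP strains co-cultured 1 to 1 per well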
The depositor's hits bear a star; ? = inconclusive; . = not tested or not shown; ! = a repeat was not active. Hits are enriched below; roughly 3.4% of the tested compounds scored in any of these assays.

SMILES | MLL AF4-AF9 inh | S100A4 inh HTS | rRNA inh HTS | SIRT5 block | ERAP1 inh | E-sel inducer | AID977621 | AID977628 | others
C[C@@H]1CCCCO[C@@H](CN(C)C)[C@H](C)CN([C@H](C)CO)C(=O)c2cc(NC(=O)Nc3cccc4ccccc34)ccc2O1 | 11 | 3 | -1 | 0 | 0 | 0 | -9.1 | ?
O=C(C[C@@H]1CC[C@@H]2[C@H](COC[C@H](O)CN2C(=O)Nc2ccc(Cl)cc2)O1)NCc1ccncn1 | 1 | 0 | -22* | 1 | -3 | 0 | -5.3 | ?
COc1ccccc1NC(=O)N1CCCCN2[C@@H](CO)[C@H](c3ccc(C#Cc4ccccc4)cc3)[C@@H]2C1 | 4 | 5 | -30* | 1 | 1 | 0 | 3.1 | .
Cc1ccc(C(=O)Nc2cccc(N(C)S(C)(=O)=O)c2)cc1S(=O)(=O)Nc1ccccc1 | 5 | 1 | -20* | 1 | -2 | . | ? | .
COc1ccc2c3c([nH]c2c1)[C@H](CO)N(C(=O)NC(C)C)CC31CN(C(=O)c2cnccn2)C1 | 0 | 11 | 1 | 4 | -1 | 0 | . | .
COc1ccc2c3c(n(C)c2c1)[C@@H](CO)N(C(=O)Cc1ccccc1)CC31CCN(C(C)=O)CC1 | 0 | . | -1 | . | . | 0 | . | .
Cc1ccccc1CN1[C@@H](Cc2ccccc2)COCCS1(=O)=O | . | . | . | . | . | 1 | . | .
COc1ccc(-c2cc(C(=O)N3CCc4ccccc4C3)no2)cc1 | -3 | 4 | -26* | . | -1 | 1 | -5 | .
C[C@@H]1CN([C@H](C)CO)C(=O)c2cc(-c3ccc(C#N)cc3)cnc2O[C@H]1CN(C)C(=O)CC1CC1 | -1 | 5 | -1 | -3 | -2 | 0 | . | .
C[C@@H]1CCCCO[C@H](CN(C)C(=O)Nc2cccc3ccccc23)[C@H](C)CN([C@@H](C)CO)C(=O)c2cc(NC(=O)Nc3cccc4ccccc34)ccc2O1 | -6 | 3 | 3 | 2 | -3 | 0 | . | .
Cc1cccc(OCCNc2cc(N3CCOCC3)ccc2[N+](=O)[O-])c1 | 6 | 5 | -12 | -1 | 0 | . | . | .
Brc1cc2c(cc1Br)OCCOCCOCCO2 | 0 | 2 | -24* | 3 | -1 | . | ? | .
C[C@@H]1CCCCO[C@H](CN(C)CC2CC2)[C@H](C)CN([C@@H](C)CO)C(=O)c2cc(NC(=O)Nc3cccc4ccccc34)ccc2O1 | . | . | -27* | . | . | 0 | . | . | HepG2 cytotox=-14
C[C@@H]1CN([C@H](C)CO)C(=O)c2cc(NC(=O)NC3CCCCC3)ccc2O[C@@H]1CN(C)C(=O)Nc1ccc2c(c1)OCO2 | 1 | 0 | -4 | 1 | 0 | 0 | . | .
CC1Cc2ccccc2N1C(=O)CN1C(=O)NC(C)(CCc2ccccc2)C1=O (centres undefined) | 5 | 5 | -18* | -5 | 3 | . | -3.6 | -13
O=C(NCc1ccco1)c1ccc2ccccc2n1 | -1 | -1 | -14* | -1 | -1 | -1 | -15 | ?
COCC#Cc1ccc2c(c1)O[C@H](CN(C)C(=O)c1ccccc1)[C@@H](C)CN([C@H](C)CO)S2(=O)=O | 2 | 0 | -19*! | -4 | 3 | -5 | -7.6 | -12
Cc1nn2c(C)c(C(=O)Nc3ccccc3)cnc2c1-c1ccccc1 | 1 | 1 | -32* | 1 | 7 | 3 | 8.6 | -3.7
CCNC(=O)[C@H]1[C@H](CO)[C@H]2Cn3c(ccc(-c4ccccc4)c3=O)[C@H]2N1Cc1cc(F)ccc1F | -1 | -13 | -5 | 0 | -2 | 0 | . | .
Cc1c(Cc2ccccc2)sc(NC(=O)Cc2ccccc2)c1C(N)=O | . | 1 | -18* | -4 | 6 | . | -4.5 | -11
COc1ccc(C2/C=C\CN(C(=O)c3ccc(C)cc3)CC(=O)N2Cc2ccc(F)cc2)cc1 (centres undefined) | 0 | 2 | -33 | 2 | 3 | 0 | . | .
COc1ccc(CNc2cc([N+](=O)[O-])ccc2OC)cc1 | 13 | -7 | -21* | -2 | -2 | . | -6.4 | .
CCOC(=O)c1c(NC(=O)Cc2cccs2)sc(C)c1C | 1 | 0 | -34* | -1 | -4 | . | . | . | HepG2 cytotox=11
O=[N+]([O-])c1ccc(-c2nnc3n2CCCCC3)cc1 | -2 | -1 | 2 | 0 | -2 | 0 | . | .
COc1ccccc1CC(=O)NCc1csc(-c2cccs2)n1 | 0 | -4 | -21* | 0 | 2 | 0 | -11 | 5.7
SMILES | MLL AF4-AF9 inh | S100A4 inh HTS | rRNA inh HTS | SIRT5 block | ERAP1 inh | E-sel inducer | AID977621 | AID977628 | others
CC12CC3CC(C)(C1)CC(C(=O)NNC(=O)c1ccncc1)(C3)C2 | 3 | -4 | -12 | -2 | -5 | 0 | . | .
COc1cc(/C=N/NS(=O)(=O)c2ccc(C)c([N+](=O)[O-])c2)cc([N+](=O)[O-])c1O | -21 | -5 | -16 | -2 | 1 | . | . | .
Cc1ccc(-c2nc(CN3CCCCC3c3cccc(F)c3)c(C)o2)o1 (centres undefined) | 8 | -7 | -18* | -2 | -1 | . | -5.9 | -15
COc1ccc(NC(=O)Nc2ccc3c(c2)C(=O)N([C@H](C)CO)C[C@H](C)[C@@H](CN(C)S(C)(=O)=O)OCCCC[C@H](C)O3)cc1 | -2 | -7 | -1 | 1 | 0 | 0 | . | .
CCn1ccnc1CN1CCCC(C(=O)c2ccc3cc(OC)ccc3c2)C1 (centres undefined) | 15 | -25 | -33* | -2 | -3 | 2 | -5.8 | -3.3
Cc1noc(C)c1NC(=O)Nc1ccc2c(c1)C(=O)N([C@H](C)CO)C[C@@H](C)[C@H](CN(C)C(=O)Nc1ccc3c(c1)OCO3)OCCCC[C@@H](C)O2 | 7 | -9 | -2 | 2 | -1 | 0 | -8.3 | ?
COc1ccc(Cl)cc1NC(=O)C1Cc2ccccc2CN1S(C)(=O)=O (centres undefined) | 0 | -35 | -20* | 0 | 2 | . | . | -19
O=C(CN1CCCCC1)Nc1ccccc1-c1ccccc1 | 4 | 4 | -15* | -3 | 1 | . | -2.8 | .
COc1ccc(NC(=O)CSc2nnc(Cc3ccccc3)o2)c(OC)c1 | -19 | 3 | -24* | -3 | -6 | . | -23 | -20
CN(C)C(CNS(=O)(=O)c1cc([N+](=O)[O-])ccc1Cl)c1ccco1 (centres undefined) | -1 | 1 | -2.3* | . | 4 | 0 | . | -12
C[C@H](CO)N1C[C@H](C)[C@@H](CN(C)Cc2cccc(C(=O)O)c2)Oc2cc(Br)ccc2S1(=O)=O | 2 | -3 | -2 | 0 | 5 | 0 | . | .
C[C@H]1CN([C@@H](C)CO)C(=O)c2cc(NC(=O)CCC(F)(F)F)ccc2O[C@H]1CN(C)C(=O)Nc1ccc(F)cc1 | -1 | -1 | -1 | -1 | -2 | 0 | . | .
